Source: PubChem (several laboratories)
MC4R barr agon – activates human MC4R beta-arrestin recruitment; P32245; U2OS MC4R beta-arrestin complementation, luminescence; percent of melanotan II response, DMSO zero; activation, % at 8.9 µM; 360,000 compounds, 0.98% hits;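 active means activation above a per-plate cutoff, the mean activation of sample wells on that plate plus 3 SD, cut at about 8% in these data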
MC4R antag cAMP – antagonists of human melanocortin 4 receptor (MC4R); inhibition, % at 6.5 µM; MC4R-expressing cells, MTII-stimulated cAMP, LANCE TR-FRET; P32245; 360,000 compounds, 0.48% hits;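 active means inhibition above its plate's cutoff, the mean of tested wells on that plate plus 3 SD, cut at about 29% in these data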;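 further: 0% = Melanotan II alone and 100% = Melanotan II plus saturating MCL0020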
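Material: U2OS-MC4R stable cell line | Reagent: Melanotan II challenge after compound preincubation | Doses: One concentration, 6.5 µM nominal | Incubation: 30-min compound preincubation, 1-h Melanotan II challenge, 1-h detection, room temperature | Signal: TR-FRET cAMP assay | Replicates: One well per compound, no replicates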
ABHD5-PLIN5 inh – blocks binding of human ABHD5 to perilipin-5. 360,000 compounds, 0.78% hits. inhibition, % at 4 µM. Split G. princeps luciferase complementation, luminescence, 4 h. Q00G26+Q8WTS1;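 active means inhibition above the mean inhibition across every tested compound plus 3 SD, cut at about 22% in these data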;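 further: 0% = DMSO only wells and the 100% control is not disclosed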
Target sequence (Q00G26 whole entry, looked up): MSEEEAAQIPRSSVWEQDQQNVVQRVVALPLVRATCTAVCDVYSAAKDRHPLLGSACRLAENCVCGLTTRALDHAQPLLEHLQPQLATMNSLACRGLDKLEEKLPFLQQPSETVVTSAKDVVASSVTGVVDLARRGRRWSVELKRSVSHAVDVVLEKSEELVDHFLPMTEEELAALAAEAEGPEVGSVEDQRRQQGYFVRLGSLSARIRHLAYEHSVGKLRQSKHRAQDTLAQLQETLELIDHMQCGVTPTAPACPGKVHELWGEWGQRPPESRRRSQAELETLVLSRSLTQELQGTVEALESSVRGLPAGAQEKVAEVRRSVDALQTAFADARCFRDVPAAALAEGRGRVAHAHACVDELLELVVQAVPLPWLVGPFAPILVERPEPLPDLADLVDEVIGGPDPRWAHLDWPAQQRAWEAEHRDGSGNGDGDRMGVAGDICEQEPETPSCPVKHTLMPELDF
Target sequence (Q8WTS1 whole entry, looked up): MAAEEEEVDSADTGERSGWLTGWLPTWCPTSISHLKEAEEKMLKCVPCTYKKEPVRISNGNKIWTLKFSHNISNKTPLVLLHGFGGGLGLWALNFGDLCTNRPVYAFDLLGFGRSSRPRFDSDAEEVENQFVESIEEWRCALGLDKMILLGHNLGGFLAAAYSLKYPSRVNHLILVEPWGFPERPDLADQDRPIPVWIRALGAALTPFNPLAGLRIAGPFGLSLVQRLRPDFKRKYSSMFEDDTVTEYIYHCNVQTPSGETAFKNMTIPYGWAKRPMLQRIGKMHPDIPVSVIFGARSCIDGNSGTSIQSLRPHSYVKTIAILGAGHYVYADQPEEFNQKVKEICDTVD
Beta2AR agonist – agonists of human beta-2 adrenergic receptor inducing internalization | P07550 | 340,000 compounds, 0.43% hits | AID 504454 | response, % (no concentration beside the values) | Am2.2-beta2AR cells, FAP receptor internalization, flow cytometry;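 active means response above a set limit, near 3 SD of response in nonfluorescent compounds, cut at about 42% in these data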
PfG6PD inh – PfG6PD (Plasmodium falciparum) enzyme inhibition; PfGluPho enzyme, NADPH resazurin-diaphorase fluorescence; 350,000 compounds, 0.78% hits; AID 504690; inhibition, % at 20 µM;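 active means inhibition reaching at least a set limit at 20 µM in the primary screen, cut at about 59% in these data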;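 further: 0% = DMSO wells with substrate and 100% = DMSO wells lacking glucose-6-phosphate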
* = called active by the depositor; . = not tested or not shown. Most compounds without a hit are left out; they make up all but 3% or so of the library.

SMILES	MC4R barr agon	MC4R antag cAMP	ABHD5-PLIN5 inh	Beta2AR agonist	PfG6PD inh
CCNS(=O)(=O)c1ccc(Br)c(C(=O)OC(C)C(=O)NCC2CCCCC2)c1 (centres undefined)	-2.2	-3.1	-6.0	-3.3	0.1
COc1ccc(CC(=O)Nc2ccc(N3CCN(c4ccc(OC)cc4)CC3)c(C#N)c2)cc1	8.6*	2.4	9.4	-2.0	-9.8
N#C/C(=C\c1ccc(Cl)cc1)c1nc2ccccc2o1	8.9*	3.5	0.4	0.9	15.8
Cc1ccc(Cl)c(OCC(=O)Nc2ccc3c(c2)OCCO3)c1	9.0*	11.2	-5.8	-5.0	0.3
C(C#CCCCCCCCCC[n+]1ccccc1)#CCCCCCCCCC[n+]1ccccc1	4.0	7.4	32.8*	21.4	50.5
O=C(c1ccccc1)c1ccc2nc(-c3ccco3)c(-c3ccco3)nc2c1	-1.0	13.3	28.6*	8.6	35.2
CCCCN(C)C(=O)C1CCN(Cc2cccc(OCc3ccccc3)c2)CC1	-0.2	6.4	11.7	-3.5	2.4
Nc1ccccc1SCc1c(Cl)cccc1Cl	8.5*	-4.2	-5.2	0.1	-3.3
O=C(N=Nc1c(O)[nH]c2ccc(Cl)cc12)c1cc(-c2cccs2)nc2ccccc12	1.6	1.9	1.8	47.1*	-18.1
Fc1ccc(C2=Nc3cccc4cccc(c34)N2)cc1	-1.9	-1.4	-0.9	7.6	10.2
Cc1nc2nc(CNC(=O)OC(C)(C)C)nn2c(C)c1CCC(=O)Nc1ccc2c(c1)OCO2	-2.7	8.3	-10.2	6.4	22.0
CC1=NN(C(=O)c2ccc(Cn3cc(Br)c([N+](=O)[O-])n3)o2)C(O)(C(F)(F)F)C1 (centres undefined)	-0.9	2.6	-4.1	-3.6	7.7
COc1ccc(S(=O)(=O)N(C)C[C@H]2Oc3ncc(-c4ccncc4)cc3C(=O)N([C@@H](C)CO)C[C@@H]2C)cc1	-2.5	8.2	-2.1	.	17.5
CC1Cc2ccccc2N1Cc1cc(=O)c(OCC(=O)NCCc2ccccc2)co1 (centres undefined)	-3.0	-3.0	0.2	3.6	8.1
Cc1cc(C)c(S(=O)(=O)NCCc2cc3ccc(C)c(C)c3[nH]c2=O)c(C)c1	-1.5	5.5	-3.3	10.7	-13.4
CCCCOc1ccc(/C=C2/Sc3ccccc3C2=O)cc1	-1.4	10.5	0.8	3.4	-8.7
CSc1cccc(NC(=S)N2CCCN(Cc3ccc(F)cc3)C2)c1	-0.4	15.1	3.4	11.8	10.8
Cc1ccc(C)c(SCC(=O)Nc2cccnc2Cl)c1	-5.1	11.4	-1.4	0.4	13.9
O=Cc1ccc2noc(-c3ccc(F)cc3)c2c1	-1.8	-1.9	10.2	46.1*	-6.1
C[C@@H]1CCCCO[C@@H](CN(C)S(=O)(=O)c2ccccc2)[C@@H](C)CN([C@H](C)CO)C(=O)c2cc(N(C)C)ccc2O1	-0.2	13.0	-0.6	.	39.6
CC(O)(CS(=O)(=O)Cc1ccc(Cl)cc1)C(=O)Nc1cccc(C(F)(F)F)c1 (centres undefined)	11.4*	11.5	-5.5	-5.7	6.3
O=C(/C=C/c1cc[n+](CC(=O)c2ccc3cccc4c3c2CC4)cc1)c1ccc2cccc3c2c1CC3	0.9	18.1	23.0*	73.8*	72.8*
Clc1ccc(-c2nc(CSc3ccccn3)cs2)cc1	0.4	0.0	-2.7	.	13.7
O=C1CCCC2=C1CC(C(=O)OCc1ccccc1)C(=O)N2Cc1ccccc1 (centres undefined)	-0.5	4.9	5.1	-6.6	16.5
Cc1cc(S(=O)(=O)N2CCCC(C(=O)Nc3ccc(C(=O)O)cc3)C2)ccc1Cl (centres undefined)	-0.4	25.1	-3.8	7.0	-21.2
SMILES	MC4R barr agon	MC4R antag cAMP	ABHD5-PLIN5 inh	Beta2AR agonist	PfG6PD inh
CCc1cc2cc(C(=O)Nc3ccccc3F)sc2s1	9.0*	-1.6	-6.2	1.9	4.9
CC(=O)Nc1cc(-c2ccccc2Cl)cn2c(-c3ccc(S(C)(=O)=O)cc3)cnc12	2.5	22.7	3.0	.	.
O=C(NCc1ccco1)c1cc(S(=O)(=O)N2CCCC2)ccc1Cl	0.5	-1.5	9.9	0.2	5.8
CCCCCCCN(C(=O)CCl)c1cccc(C)c1	9.0*	3.6	4.0	20.2	-3.2
Cn1c(SCC(=O)c2ccc3c(c2)NC(=O)CO3)nc2ccccc21	14.4*	27.1	1.0	-9.4	22.0
O=C1C=CC(c2c[nH]c3ccccc23)CC1 (centres undefined)	.	.	22.6*	.	.
O=c1c2c([N+](=O)[O-])cc([N+](=O)[O-])cc2sn1-c1ccc(Br)cc1	-2.7	7.2	-18.0	-0.9	121.0*
COc1ccc(CNC(=O)C(c2ccncc2)N(C(=O)Cc2cccs2)c2ccccc2)cc1 (centres undefined)	-0.6	-0.8	1.7	-17.1	-3.8
COCCNC(=O)/C(C#N)=C/c1ccc(N2CCOCC2)o1	-1.7	-29.6	10.4	3.9	3.1
CCOC(=O)c1cc2c(=O)n3ccccc3nc2n(Cc2ccco2)c1=NC(=O)c1ccc(OC)cc1	-1.1	16.4	12.9	8.5	7.6
CC(C)[C@@H]1CC[C@@H](C)C[C@H]1OC(=O)C[n+]1cc(-c2ccc(Cl)cc2)n2c1CCCCC2	58.7*	3.7	13.2	1.9	-8.3
Cc1cc(C(=O)Nc2c(F)cc(F)cc2Br)c(C)o1	0.9	10.4	23.0*	7.1	12.0
[O-]/[N+](=C/c1ccc(F)cc1)c1ccc(Cl)cc1	-1.3	-0.7	-16.0	5.0	64.7*
COC(=O)CCC(=O)OC1(C)C(=O)C=C2C=C(C3CC3)N(C(CO)CO)C=C2C1=O (centres undefined)	1.0	2.7	1.4	9.6	52.3
Nc1c(S(=O)(=O)c2cccs2)c2nc3ccccc3nc2n1/N=C/c1cccc(O)c1	8.4*	16.9	1.7	17.6	6.4
CC(=O)n1cc(C(C[N+](=O)[O-])SCCN)c2ccccc21 (centres undefined)	-1.8	-10.9	-10.7	76.0*	22.3
COc1cc(NC(=O)C(C)Oc2ccccc2)c(OC)cc1NC(=O)c1ccccc1 (centres undefined)	0.8	-0.8	4.1	7.3	17.1
CCOC(=O)N1CCN(C(=O)CSc2nnc3[nH]c(=O)c(C)c(C)n23)CC1	-4.0	14.5	7.6	-0.4	14.0
O=C(Nc1ccc(Cl)c(Cl)c1)c1ccc2c(c1)OCO2	9.3*	9.2	-8.2	-10.8	42.9
CCOC(=O)Cc1cc(=O)n2[nH]cc(-c3cccc(Br)c3)c2n1	2.1	25.4	-3.2	3.7	7.1
Cc1nnc(NC(=O)CCC(=O)N2CCN(S(=O)(=O)c3cc([N+](=O)[O-])ccc3C)CC2)s1	-0.3	5.2	3.8	-9.8	10.0
CC(C)C1C(C#N)=C(N)Oc2n[nH]c(-c3ccc4ccccc4c3)c21 (centres undefined)	9.4*	-13.6	2.8	2.1	-12.6
COc1cc(OC)c2c(-c3ccccc3)cc(=O)oc2c1C(CCN1CCCC1)c1ccc2c(c1)OCO2 (centres undefined)	-0.4	1.8	22.0*	18.6	-9.8
